Results of several laboratories.
Lines come from different studies, so protocols differ.
Observed: cell growth or viability

| SMILES | cell line | technique | time | setting | quantity | value |
| --- | --- | --- | --- | --- | --- | --- |
| C=CC(=O)N1CCN(c2nc(=O)n(-c3c(C)ccnc3C(C)C)c3nc(-c4c(O)cccc4F)c(F)cc23)[C@@H](C)C1 | NCI-H1373 | ATP luminescence |  |  | IC50 | 48.4 nM |
| O=C(NO)c1ccc(CNc2nc3cccc(-c4ccc5c(c4)OCO5)n3n2)cc1 | HOP-92 | SRB |  |  | GI50 | 700 nM |
| CN1CCc2cc(Nc3ncc(C4CC4)c(NCCCNC(=O)C4CCC4)n3)ccc2C1 | K562 | MTT | 72 h |  | GI50 | > 1000 nM |
| O=C(O)c1cccnc1Nc1cccc(C(F)(F)F)c1 | HCT-15 | SRB | 48 h |  | GI50 | > 30000 nM |
| C=CC(=O)NC1CCN(c2ncc3ncnc(Nc4ccc(Oc5ccc6c(c5)ncn6C)c(C)c4)c3n2)CC1 | NCI-H1373 |  |  |  | EC50 | 137000 nM |
| C=C(F)C(=O)N1CCN(c2nc(OC[C@@H]3CCCN3C)nc3c2CCN(c2cccc4cccc(Cl)c24)C3)C[C@@H]1CC#N | HCT-15 | ATP luminescence |  | 3D culture | IC50 | > 1000 nM |
| COc1cc2c3c(n(CCCN4CCOCC4)c(=O)c2cc1OC)-c1nc2c(cc1C3=O)OCO2 | K562 | MTS | 72 h |  | IC50 | 1010 nM |
| C=CC(=O)c1cccnc1Nc1cc(C(F)(F)F)ccc1OC | HCT-15 | SRB | 48 h |  | GI50 | 6960 nM |
| Cc1cc(C)c(CNC(=O)c2cc(Cl)c3c(c2C)O[C@@](C)([C@H]2CC[C@H](N(C)C)CC2)O3)c(=O)[nH]1 | HT-1376 | ATP luminescence | 18 days |  | GI50 | 18 nM |
| COc1cc2c3c(n(CCCNCCO)c(=O)c2cc1OC)-c1nc2c(cc1C3=O)OCO2 | K562 | MTS | 72 h |  | IC50 | 196 nM |
| CN(C)C(=O)c1cncc(-c2cnc3[nH]cc(-c4ccccc4C#N)c3c2)c1 | K562 | MTT | 72 h |  | GI50 | 591 nM |
| CC(C)C[C@@H]1NC(=O)[C@@H](N(C)C(=O)[C@H](CC2CCC2)NC(=O)[C@@H]2C[C@@H](F)CN2C(=O)C2(C(F)(F)F)CC(F)(F)C2)CCCCNC(=O)C2(CC2)NC(=O)[C@H](Cc2cc(Cl)ccc2Cl)N(C)C1=O | NCI-H446 | MTT | 5 days |  | GI50 | 65 nM |
| C=CC[C@@H]1/C=C(\C)C[C@H](C)C[C@H](OC)[C@H]2O[C@@](O)(C(=O)C(=O)N3CCCC[C@H]3C(=O)O[C@H](/C(C)=C/[C@@H]3CC[C@@H](O)[C@H](OC)C3)[C@H](C)[C@@H](O)CC1=O)[C@H](C)C[C@@H]2OC | K562 | MTT | 72 h |  | GI50 | > 1000 nM |
| CCNCCCn1c2c(c3cc(OC)c(OC)cc3c1=O)C(=O)c1cc3c(nc1-2)OCO3 | K562 | MTS | 72 h |  | IC50 | 158 nM |
| O=C(Nc1ccc(OC(F)(F)Cl)cc1)c1cnc(N2CC[C@@H](O)C2)c(-c2cc[nH]n2)c1 | K562 | MTT | 72 h |  | GI50 | 0.72 nM |
| CC(C)C[C@@H]1NC(=O)[C@@H](N(C)C(=O)[C@@H](NC(=O)[C@@H]2C[C@@H](F)CN2C(=O)C2(C(F)(F)F)CC(F)(F)C2)C2CC2)CCCCNC(=O)C(C)(C)NC(=O)[C@H](Cc2cc(Cl)nn2-c2ccccc2)N(C)C1=O | NCI-H446 | MTT | 5 days |  | GI50 | 4400 nM |
| O=C(C=Cc1ccccc1)Nc1cc(-c2ccnc(N3CCC(O)CC3)c2)ccn1 | MCF-10A | MTT | 72 h |  | IC50 | 3330 nM |
| COc1ccc(OCc2ccc([N+](=O)[O-])cc2)cc1-c1c[nH]c2ncc(-c3cncc(C(=O)N(C)C)c3)cc12 | K562 | MTT | 72 h |  | GI50 | 697 nM |
